# Measured values published in article PMC5599134 (Structure (London, England : 1993), 2017).
# Changes are numbered by the printed parent chain. Names and notes keep the numbering of the source. Ends that are not written are not given here.
# B1: ANK17-W130A: ANK17 with alanine substitution at position W130 (protein, UniProt Q8IUH5 50-288, looked up, variant W130A)
# chain: KTHIDDYSTWDIVKATQYGIYERCRELVEAGYDVRQPDKENVTLLHWAAINNRIDLVKYYISKGAIVDQLGGDLNSTPLHAATRQGHLSMVVQLMKYGADPSLIDGEGCSCIHLAAQFGHTSIVAYLIAKGQDVDMMDQNGMTPLMWAAYRTHSVDPTRLLLTFNVSVNLGDKYHKNTALHWAVLAGNTTVISLLLEAGANVDAQNIKGESALDLAKQRKNVWMINHLQEARQAKGYDN
# modifications: ankyrin repeat domain
# B2: ANK17: cytoplasmic ankyrin repeat domain of human DHHC17, residues K50 to D288 (protein, UniProt Q8IUH5 50-288, looked up, fragment)
# chain: B1 chain with A81W
# modifications: ankyrin repeat domain
# B3: DHHC15: DHHC15 palmitoyl transferase (NM_144969), comparison enzyme (protein, UniProt Q96MV8 1-337, looked up)
# Palmitoyltransferase ZDHHC15: MRRGWKMALSGGLRCCRRVLSWVPVLVIVLVVLWSYYAYVFELCLVTVLSPAEKVIYLILYHAIFVFFTWTYWKSIFTLPQQPNQKFHLSYTDKERYENEERPEVQKQMLVDMAKKLPVYTRTGSGAVRFCDRCHLIKPDRCHHCSVCAMCVLKMDHHCPWVNNCIGFSNYKFFLQFLAYSVLYCLYIATTVFSYFIKYWRGELPSVRSKFHVLFLLFVACMFFVSLVILFGYHCWLVSRNKTTLEAFCTPVFTSGPEKNGFNLGFIKNIQQVFGDKKKFWLIPIGSSPGDGHSFPMRSMNESQNPLLANEETWEDNEDDNQDYPEGSSSLAVETET
# modifications: 10xHis tag
# B4: DHHC17-C467S: mutation of the cysteine of DHHC domain to serine (protein, UniProt Q8IUH5 1-632, looked up, variant C467S)
# Palmitoyltransferase ZDHHC17: MQREEGFNTKMADGPDEYDTEAGCVPLLHPEEIKPQSHYNHGYGEPLGRKTHIDDYSTWDIVKATQYGIYERCRELVEAGYDVRQPDKENVTLLHWAAINNRIDLVKYYISKGAIVDQLGGDLNSTPLHWATRQGHLSMVVQLMKYGADPSLIDGEGCSCIHLAAQFGHTSIVAYLIAKGQDVDMMDQNGMTPLMWAAYRTHSVDPTRLLLTFNVSVNLGDKYHKNTALHWAVLAGNTTVISLLLEAGANVDAQNIKGESALDLAKQRKNVWMINHLQEARQAKGYDNPSFLRKLKADKEFRQKVMLGTPFLVIWLVGFIADLNIDSWLIKGLMYGGVWATVQFLSKSFFDHSMHSALPLGIYLATKFWMYVTWFFWFWNDLNFLFIHLPFLANSVALFYNFGKSWKSDPGIIKATEEQKKKTIVELAETGSLDLSIFCSTCLIRKPVRSKHCGVCNRCIAKFDHHSPWVGNCVGAGNHRYFMGYLFFLLFMICWMIYGCISYWGLHCETTYTKDGFWTYITQIATCSPWMFWMFLNSVFHFMWVAVLLMCQMYQISCLGITTNERMNARRYKHFKVTTTSIESPFNHGCVRNIIDFFEFRCCGLFRPVIVDWTRQYTIEYDQISGSGYQLV
# What was measured:
# [1] = biological target: Snap25b (Synaptosomal-associated protein 25), wild type, full length (human) (UniProt P60880); assay: ITC
# [2] = tested on: Snap25b; format: cell-based, human; conditions: HEK-293T, 100 μM 17-ODYA, 4 h, 37°C; Rhodamine-azide click; n=3
# Summary of the method: (§1)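 HEK-293T cells (DMEM, 10% FBS, 37°C, 5% CO2) co-transfected with 2 μg GFP-DHHC17 (wild type or mutants) and 0.5 μg EGFP-Snap25b, cysteine-less C4A or empty vector, using PEI-max. At 24 h, cells given serum-free DMEM with 100 μM 17-ODYA for 4 h at 37°C, then lysed in dodecylmaltoside buffer. Click reaction with rhodamine azide/CuSO4/TCEP/TBTA for 1 h at room temperature. In-gel rhodamine fluorescence; anti-GFP and anti-Snap25b blots; bands quantitated.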
# [3] = tested on: Snap25b-WT; assay: In vitro palmitate transfer from NBD-palmitoyl-CoA to Snap25b; format: biochemical, human; conditions: both in absence and presence of purified Snap25b-WT
# [4] = tested on: DHHC17; assay: Autoacylation of DHHC17 in 17-ODYA metabolic labeling; format: cell-based, human; conditions: HEK-293T, click chemistry
# Summary of the method: as §1
# [5] = biological target: T1, ANK17 domain of DHHC17 (Homo sapiens, UniProt Q8IUH5); assay: ITC titration of ANK17-WT with Snap25b species; format: binding; conditions: for effect of alanine mutation in Snap25b on binding to ANK17 (in words): ITC, ANK17-WT titrated into Snap25b mutants, 25°C, 1X PBS 1 mM DTT
# T1 sequence (Q8IUH5 50-288): B1 chain with A81W
# [6] = tested on: Snap25b-WT; assay: Co2+ affinity pull-down of GFP-Snap25b-WT by DHHC17 mutants in HEK-293T cells; format: cell-based, human; conditions: 24 h co-transfection, Co2+ (Talon) pull down, gel-densitometry
# [7] = biological target: Snap25b-C4A (cysteine-less mutant), full length (human) (UniProt P60880); assay: ITC
# [8] = biological target: Snap25b_(111–120) peptide (human); assay: ITC
# [9] = tested on: wild-type Htt; assay: ITC titration of ANK17-W130A into MBP-Htt1–548; format: binding; conditions: titrated into MBP-Htt1–548, 25°C, 1X PBS 1 mM DTT
# [10] = tested on: Snap25b-WT; assay: ITC titration of ANK17 mutants into full-length Snap25b-WT; format: binding, human; conditions: ANK17 mutants titrated into Snap25b-WT, 25°C, 1X PBS 1 mM DTT
# [11] = Size exclusion chromatography; format: physicochemical; conditions: Superdex-200
# Summary of the method: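 His-tagged protein expressed in E. coli BL21(DE3)-Gold and Ni-NTA purified. Spun at 21000 × g for 20 min at 4°C, then about 200 μL injected onto Superdex-200. Column buffer was 50mM Tris-HCl, 50mM NaCl, 5% glycerol, 1mM DTT for crystallization, or 1X PBS pH 7.4 with 1 mM DTT for ITC. Peak fractions pooled.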
# [12] = tested on: Snap25b; conditions: palmitoylated enzyme intermediate; ref Greaves et al., 2017; cited from earlier work
molecule,measurement,setting,value
ANK17-Y67A (domain or fragment),fold reduction of affinity against ANK17-WT,[1],5 fold
DHHC17: full length human DHHC17 palmitoyltransferase (NP_056151),S-acylation (palmitate transfer) of Snap25b (in words),[2],readily transfers palmitate to Snap25b
same,autopalmitoylation with or without Snap25b (in words),[3],does not appear to get autopalmitoylated to appreciable levels
same,autoacylation (in words),[4],did not detect any autoacylation
GVVASQPARV [Snap25b111–120],Kd,[5],~11 µM
N100A: full length DHHC17 mutant N100A (GFP fusion),S-acylation (palmitate transfer) of Snap25b (in words),[2],severely reduced levels of palmitoylation
same,amount of Snap25b pulled down by DHHC17 mutant (in words),[6],largest decrease in affinity
P117A: Snap25b alanine mutant P117A (GFP fusion in pull-down),effect of alanine mutation in Snap25b on binding to ANK17 (in words),[5],largest reduction in binding affinity
same,effect of alanine mutation in Snap25b on binding to ANK17 (in words),[5]; listed as Snap25b-P117A,showed only marginal heat of binding and we could not obtain any fitting of the integrated heats
V113A: Snap25b alanine mutant V113A (GFP fusion in pull-down),effect of alanine mutation in Snap25b on binding to ANK17 (in words),[5],followed by the V113A and Q116A
W130A: full length DHHC17 mutant W130A (GFP fusion),S-acylation (palmitate transfer) of Snap25b (in words),[2],severely reduced levels of palmitoylation
same,amount of Snap25b pulled down by DHHC17 mutant (in words),[6],largest decrease in affinity
"ankyrin repeat domain of Human DHHC17 (ANK17), wild type (domain or fragment)",Kd,[7],3 µM
same,Kd,[8],11 µM
mutation to phenylalanine: full length DHHC17 with W130 mutated to phenylalanine,S-acylation (palmitate transfer) of Snap25b (in words),[2],loss of function of W130A can be recovered
B1,binding of ANK17 mutant to wild-type Htt (in words),[9],no discernible signs of binding to wild-type Htt
same,effect of alanine mutation in ANK17 on binding to full-length Snap25b (in words),[10],showed only heat of dilution
B2,size exclusion peak homogeneity (in words),[11],homogenous and monodisperse peaks
B3,palmitate transfer to Snap25b (in words),[12],capable of transferring palmitate to a protein substrate such as Snap25b
B4,S-acylation (palmitate transfer) of Snap25b (in words),[2],does not show any appreciable transfer
